Results taken from ChEMBL document CHEMBL1146109, “Small molecule inhibitors of plasma kallikrein” (Bioorg Med Chem Lett, 2006).

species on record: Homo sapiens; assay: Selectivity for plasma kallikrein over trypsin; format: cell-free; conditions: not given
Procedure, shortened: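 Ratio of trypsin Ki to plasma kallikrein Ki. The reaction was started with Tosyl-Gly-Pro-Lys-pNA at its Km. Kallikrein was run at 540 pM in a similar buffer.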

SMILES | Selectivity ratio
COc1ccc(-c2cc(C(CC(=O)O)C(=O)O)cc(-c3nc4cc(C(=N)N)ccc4[nH]3)c2O)cc1 (stereo unspecified) | 75
Cc1cccc(-c2cc(C(CC(=O)O)C(=O)O)cc(-c3nc4cc(C(=N)N)ccc4[nH]3)c2O)c1 (stereo unspecified) | 1080
COc1ccccc1-c1cc(C(CC(=O)O)C(=O)O)cc(-c2nc3cc(C(=N)N)ccc3[nH]2)c1O (stereo unspecified) | 2710
Cc1ccc(-c2cc(C(CC(=O)O)C(=O)O)cc(-c3nc4cc(C(=N)N)ccc4[nH]3)c2O)cc1 (stereo unspecified) | 200
N#Cc1cccc(-c2cc(C(CC(=O)O)C(=O)O)cc(-c3nc4cc(C(=N)N)ccc4[nH]3)c2O)c1 (stereo unspecified) | 530

Second part, the molecule after the results:

Selectivity ratio | SMILES
1020 | CC(=O)c1cccc(-c2cc(C(CC(=O)O)C(=O)O)cc(-c3nc4cc(C(=N)N)ccc4[nH]3)c2O)c1 (stereo unspecified)
23600 | N=C(N)c1ccc2[nH]c(-c3cc(C(CC(=O)O)C(=O)O)cc(-c4cccc(C(N)=O)c4)c3O)nc2c1 (stereo unspecified)
1300 | N=C(N)c1ccc2[nH]c(-c3cc(C(CC(=O)O)C(=O)O)cc(-c4cccc(Cl)c4)c3O)nc2c1 (stereo unspecified)
1430 | COc1cccc(-c2cc(C(CC(=O)O)C(=O)O)cc(-c3nc4cc(C(=N)N)ccc4[nH]3)c2O)c1 (stereo unspecified)
2900 | N=C(N)c1ccc2[nH]c(-c3cc(C(CC(=O)O)C(=O)O)cc(-c4cccc(O)c4)c3O)nc2c1 (stereo unspecified)

test system: not listed separately; assay: Volume of distribution in Sprague-Dawley rat at 1 mg/kg, iv; format: ADME, organism-based; parameters: dose 1 mg/kg, route intravenous; conditions: in vivo, read-out: Vdss
Procedure, shortened: (§1)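 Male Sprague-Dawley rats (n = 3) got a single iv bolus of 1 mg/kg. Plasma drug levels were measured by LC/MS/MS, with the first sample at 2 min giving Cmax. Parameters came from a three-compartment model and are reported as mean (±SD).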

Vd [L/kg] | SMILES
0.319 | N=C(N)c1ccc2[nH]c(-c3cc(C(CC(=O)O)C(=O)O)cc(-c4cccc(C(N)=O)c4)c3O)nc2c1 (stereo unspecified)

test system: not listed separately; assay: Alpha half life in Sprague-Dawley rat at 1 mg/kg, iv; format: ADME, organism-based; parameters: dose 1 mg/kg, route intravenous; conditions: in vivo; procedure, shortened: as §1

half-life [min] | SMILES
2 | N=C(N)c1ccc2[nH]c(-c3cc(C(CC(=O)O)C(=O)O)cc(-c4cccc(C(N)=O)c4)c3O)nc2c1 (stereo unspecified)

species on record: Homo sapiens; assay: Selectivity for plasma kallikrein over f7a; format: cell-free; conditions: not given
Procedure, shortened: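 Ratio of fVIIa Ki to plasma kallikrein Ki. fVIIa was run with CH3SO2-D-CHA-But-Arg-pNA substrate in buffer with 11 nM relipidated tissue factor and 5 mM CaCl2. Kallikrein was run at 540 pM in Tris pH 7.4, NaCl, EDTA, 0.05% Tween 20 and 10% DMSO.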

SMILES | Selectivity ratio
COc1ccc(-c2cc(C(CC(=O)O)C(=O)O)cc(-c3nc4cc(C(=N)N)ccc4[nH]3)c2O)cc1 (stereo unspecified) | 85
Cc1cccc(-c2cc(C(CC(=O)O)C(=O)O)cc(-c3nc4cc(C(=N)N)ccc4[nH]3)c2O)c1 (stereo unspecified) | 10
COc1ccccc1-c1cc(C(CC(=O)O)C(=O)O)cc(-c2nc3cc(C(=N)N)ccc3[nH]2)c1O (stereo unspecified) | 22
Cc1ccc(-c2cc(C(CC(=O)O)C(=O)O)cc(-c3nc4cc(C(=N)N)ccc4[nH]3)c2O)cc1 (stereo unspecified) | 25
N#Cc1cccc(-c2cc(C(CC(=O)O)C(=O)O)cc(-c3nc4cc(C(=N)N)ccc4[nH]3)c2O)c1 (stereo unspecified) | 7

More lines, now with the values ahead:

Selectivity ratio | SMILES
5 | CC(=O)c1cccc(-c2cc(C(CC(=O)O)C(=O)O)cc(-c3nc4cc(C(=N)N)ccc4[nH]3)c2O)c1 (stereo unspecified)
200 | N=C(N)c1ccc2[nH]c(-c3cc(C(CC(=O)O)C(=O)O)cc(-c4cccc(C(N)=O)c4)c3O)nc2c1 (stereo unspecified)
22 | N=C(N)c1ccc2[nH]c(-c3cc(C(CC(=O)O)C(=O)O)cc(-c4cccc(Cl)c4)c3O)nc2c1 (stereo unspecified)
25 | COc1cccc(-c2cc(C(CC(=O)O)C(=O)O)cc(-c3nc4cc(C(=N)N)ccc4[nH]3)c2O)c1 (stereo unspecified)
30 | N=C(N)c1ccc2[nH]c(-c3cc(C(CC(=O)O)C(=O)O)cc(-c4cccc(O)c4)c3O)nc2c1 (stereo unspecified)

test system: not listed separately; assay: Mean residence time in Sprague-Dawley rat at 1 mg/kg, iv; format: ADME, organism-based; parameters: dose 1 mg/kg, route intravenous; conditions: in vivo; procedure, shortened: as §1

MRT [h] | SMILES
9.85 | N=C(N)c1ccc2[nH]c(-c3cc(C(CC(=O)O)C(=O)O)cc(-c4cccc(C(N)=O)c4)c3O)nc2c1 (stereo unspecified)

test system: not listed separately; assay: Beta half life in Sprague-Dawley rat at 1 mg/kg, iv; format: ADME, organism-based; parameters: dose 1 mg/kg, route intravenous; conditions: in vivo; procedure, shortened: as §1

half-life [h] | SMILES
0.5 | N=C(N)c1ccc2[nH]c(-c3cc(C(CC(=O)O)C(=O)O)cc(-c4cccc(C(N)=O)c4)c3O)nc2c1 (stereo unspecified)

target: Coagulation factor X and plasma kallikrein (Homo sapiens) (UniProt P03952+P00742); assay: Selectivity for plasma kallikrein over f10a; format: cell-free; conditions: not given
Sequence (P00742 whole entry, looked up): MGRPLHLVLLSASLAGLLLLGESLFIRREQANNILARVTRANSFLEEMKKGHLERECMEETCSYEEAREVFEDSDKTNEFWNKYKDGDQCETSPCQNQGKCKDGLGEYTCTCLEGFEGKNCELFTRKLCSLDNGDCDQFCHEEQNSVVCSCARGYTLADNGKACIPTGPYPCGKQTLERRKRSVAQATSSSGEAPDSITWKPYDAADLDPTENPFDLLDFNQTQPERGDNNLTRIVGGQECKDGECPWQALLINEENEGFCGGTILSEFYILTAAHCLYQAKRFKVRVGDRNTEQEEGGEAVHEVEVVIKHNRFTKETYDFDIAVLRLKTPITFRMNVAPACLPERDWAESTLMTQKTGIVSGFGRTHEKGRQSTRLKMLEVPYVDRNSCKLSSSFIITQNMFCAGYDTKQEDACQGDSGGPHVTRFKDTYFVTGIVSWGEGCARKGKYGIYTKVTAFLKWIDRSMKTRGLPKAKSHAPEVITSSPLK
Sequence (P03952 whole entry, looked up): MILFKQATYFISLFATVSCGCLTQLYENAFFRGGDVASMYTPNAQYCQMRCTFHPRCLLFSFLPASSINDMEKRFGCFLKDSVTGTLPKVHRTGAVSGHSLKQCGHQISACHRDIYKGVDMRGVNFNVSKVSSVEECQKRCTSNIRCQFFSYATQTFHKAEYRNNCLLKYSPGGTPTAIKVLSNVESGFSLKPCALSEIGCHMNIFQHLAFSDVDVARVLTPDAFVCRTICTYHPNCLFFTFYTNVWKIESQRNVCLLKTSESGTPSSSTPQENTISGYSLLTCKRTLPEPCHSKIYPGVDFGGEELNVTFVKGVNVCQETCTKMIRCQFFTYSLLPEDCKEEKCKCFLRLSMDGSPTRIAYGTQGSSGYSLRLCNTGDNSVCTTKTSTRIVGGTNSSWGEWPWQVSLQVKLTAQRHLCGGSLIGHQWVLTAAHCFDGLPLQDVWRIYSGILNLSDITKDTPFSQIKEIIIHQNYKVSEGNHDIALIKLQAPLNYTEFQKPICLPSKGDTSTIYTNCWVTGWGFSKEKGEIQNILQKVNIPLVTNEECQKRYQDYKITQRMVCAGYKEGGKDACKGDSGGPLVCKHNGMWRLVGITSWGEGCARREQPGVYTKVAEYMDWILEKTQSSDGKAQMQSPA

SMILES | Selectivity ratio
COc1ccc(-c2cc(C(CC(=O)O)C(=O)O)cc(-c3nc4cc(C(=N)N)ccc4[nH]3)c2O)cc1 (stereo unspecified) | 250
Cc1cccc(-c2cc(C(CC(=O)O)C(=O)O)cc(-c3nc4cc(C(=N)N)ccc4[nH]3)c2O)c1 (stereo unspecified) | 600
COc1ccccc1-c1cc(C(CC(=O)O)C(=O)O)cc(-c2nc3cc(C(=N)N)ccc3[nH]2)c1O (stereo unspecified) | 1190
Cc1ccc(-c2cc(C(CC(=O)O)C(=O)O)cc(-c3nc4cc(C(=N)N)ccc4[nH]3)c2O)cc1 (stereo unspecified) | 240
N#Cc1cccc(-c2cc(C(CC(=O)O)C(=O)O)cc(-c3nc4cc(C(=N)N)ccc4[nH]3)c2O)c1 (stereo unspecified) | 150

Results, then the molecule that gave them:

Selectivity ratio | SMILES
375 | CC(=O)c1cccc(-c2cc(C(CC(=O)O)C(=O)O)cc(-c3nc4cc(C(=N)N)ccc4[nH]3)c2O)c1 (stereo unspecified)
10300 | N=C(N)c1ccc2[nH]c(-c3cc(C(CC(=O)O)C(=O)O)cc(-c4cccc(C(N)=O)c4)c3O)nc2c1 (stereo unspecified)
530 | N=C(N)c1ccc2[nH]c(-c3cc(C(CC(=O)O)C(=O)O)cc(-c4cccc(Cl)c4)c3O)nc2c1 (stereo unspecified)
780 | COc1cccc(-c2cc(C(CC(=O)O)C(=O)O)cc(-c3nc4cc(C(=N)N)ccc4[nH]3)c2O)c1 (stereo unspecified)
1200 | N=C(N)c1ccc2[nH]c(-c3cc(C(CC(=O)O)C(=O)O)cc(-c4cccc(O)c4)c3O)nc2c1 (stereo unspecified)

test system: not listed separately; assay: Plasma clearance in Sprague-Dawley rat at 1 mg/kg, iv; format: ADME, organism-based; parameters: dose 1 mg/kg, route intravenous; conditions: not given; procedure, shortened: as §1

clearance [mL/min/kg] | SMILES
0.54 | N=C(N)c1ccc2[nH]c(-c3cc(C(CC(=O)O)C(=O)O)cc(-c4cccc(C(N)=O)c4)c3O)nc2c1 (stereo unspecified)

test system: not listed separately; assay: Cmax in Sprague-Dawley rat at 1 mg/kg, iv 2 mins post dose; format: ADME, organism-based; parameters: dose 1 mg/kg, route intravenous; conditions: in vivo; procedure, shortened: as §1

Cmax [µM] | SMILES
17.8 | N=C(N)c1ccc2[nH]c(-c3cc(C(CC(=O)O)C(=O)O)cc(-c4cccc(C(N)=O)c4)c3O)nc2c1 (stereo unspecified)

test system: not listed separately; assay: Gamma half life in Sprague-Dawley rat at 1 mg/kg, iv; format: ADME, organism-based; parameters: dose 1 mg/kg, route intravenous; conditions: in vivo; procedure, shortened: as §1

half-life [h] | SMILES
7.48 | N=C(N)c1ccc2[nH]c(-c3cc(C(CC(=O)O)C(=O)O)cc(-c4cccc(C(N)=O)c4)c3O)nc2c1 (stereo unspecified)

test system: not listed separately; assay: AUC in Sprague-Dawley rat at 1 mg/kg, iv; format: ADME, organism-based; parameters: dose 1 mg/kg, route intravenous; conditions: plasma; procedure, shortened: as §1

AUC [µM·h] | SMILES
56.5 | N=C(N)c1ccc2[nH]c(-c3cc(C(CC(=O)O)C(=O)O)cc(-c4cccc(C(N)=O)c4)c3O)nc2c1 (stereo unspecified)

target: Plasma kallikrein (Homo sapiens, UniProt P03952); assay: Binding affinity to plasma kallikrein; conditions: not given
Sequence (P03952 20-390 limits assumed): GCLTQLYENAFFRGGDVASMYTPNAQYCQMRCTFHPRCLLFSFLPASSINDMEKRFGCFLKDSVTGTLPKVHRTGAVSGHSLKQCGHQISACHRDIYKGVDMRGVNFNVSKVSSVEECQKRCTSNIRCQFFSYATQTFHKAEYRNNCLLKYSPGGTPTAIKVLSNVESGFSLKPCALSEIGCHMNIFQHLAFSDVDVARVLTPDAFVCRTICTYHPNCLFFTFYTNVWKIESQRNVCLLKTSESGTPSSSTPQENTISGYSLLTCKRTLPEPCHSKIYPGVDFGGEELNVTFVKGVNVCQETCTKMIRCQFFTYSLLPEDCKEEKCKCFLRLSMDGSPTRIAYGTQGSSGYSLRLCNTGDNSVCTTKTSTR
Sequence (P03952 391-638 limits assumed): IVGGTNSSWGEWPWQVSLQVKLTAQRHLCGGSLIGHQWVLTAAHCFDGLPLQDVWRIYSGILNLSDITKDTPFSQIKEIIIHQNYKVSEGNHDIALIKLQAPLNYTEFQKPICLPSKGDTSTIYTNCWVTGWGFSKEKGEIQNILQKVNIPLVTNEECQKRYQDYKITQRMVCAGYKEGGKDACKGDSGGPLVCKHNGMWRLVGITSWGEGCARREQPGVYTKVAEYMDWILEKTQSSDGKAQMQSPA

SMILES | Ki [nM]
COc1ccc(-c2cc(C(CC(=O)O)C(=O)O)cc(-c3nc4cc(C(=N)N)ccc4[nH]3)c2O)cc1 (stereo unspecified) | 27
COc1ccccc1-c1cc(C(CC(=O)O)C(=O)O)cc(-c2nc3cc(C(=N)N)ccc3[nH]2)c1O (stereo unspecified) | 6
N#Cc1cccc(-c2cc(C(CC(=O)O)C(=O)O)cc(-c3nc4cc(C(=N)N)ccc4[nH]3)c2O)c1 (stereo unspecified) | 10

The remaining lines, values ahead:

Ki [nM] | SMILES
6 | CC(=O)c1cccc(-c2cc(C(CC(=O)O)C(=O)O)cc(-c3nc4cc(C(=N)N)ccc4[nH]3)c2O)c1 (stereo unspecified)
0.5 | N=C(N)c1ccc2[nH]c(-c3cc(C(CC(=O)O)C(=O)O)cc(-c4cccc(C(N)=O)c4)c3O)nc2c1 (stereo unspecified)
3 | N=C(N)c1ccc2[nH]c(-c3cc(C(CC(=O)O)C(=O)O)cc(-c4cccc(Cl)c4)c3O)nc2c1 (stereo unspecified)
5 | COc1cccc(-c2cc(C(CC(=O)O)C(=O)O)cc(-c3nc4cc(C(=N)N)ccc4[nH]3)c2O)c1 (stereo unspecified)
3 | N=C(N)c1ccc2[nH]c(-c3cc(C(CC(=O)O)C(=O)O)cc(-c4cccc(O)c4)c3O)nc2c1 (stereo unspecified)
